The test concerns the target M1-family alanyl aminopeptidase (Plasmodium falciparum 3D7). Briefly: Inhibition of P. falciparum M1 alanyl aminopeptidase – biochemical, QFRET, set 3, counter-screen for PfM17LAP inhibitor project, dose response (AID 602315). The following applies: recombinant PfM1AAP, H-Leu-NHMec fluorogenic cleavage; for inhibition: at 100 µM (top of the series). The method in brief:
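Evaluation: % inhibition and fitted IC50; test system: recombinant PfM1AAP enzyme; signal: fluorescence, ex 370/em 460 nm; buffer or medium: Tris pH 7.5 buffer with cobalt chloride; control set: enzyme-free wells as background reference; incubation: enzyme–substrate reaction 90 min at room temperature; also added: 0.1 mM H-Leu-NHMec; dosing: 10 doses, 100–0.2 µM, 1:2 steps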
A general note: Counterscreens check selectivity or assay interference.

pIC50: −log10 of the molar value. Results filed as inconclusive are left out. Active and inactive are the calls of the source.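 The calls were made as follows: active = inhibition of 30% or more at any tested concentration; inactive = the rest, inconclusive results apart.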

As a reminder, the pIC50 is the IC50 on a negative log10 scale, so that one unit is a factor of ten. Regarding `CCCCOc1ccc(C(C)C(=O)NO)cc1` (stereo not drawn), the pIC50 was 4.55.
As for `CCCCOc1cccc(CC(=O)OC)c1`, the inhibition result was “inactive”.
Regarding `CCC(C)Oc1ccc(CC(=O)NO)cc1` (stereo not drawn), the negative logarithm of the IC50 (pIC50) was 4.69.
As for `CN(C)CCOc1ccc(CC(=O)O)cc1`, the inhibition result is “inactive”.
The same measure, in the same setting: the entry for `CCCCOc1ccc(C(C)C(=O)O)cc1` (stereo not drawn) is “inactive”.
On the same count and under the same terms, the entry for `CCCCOc1ccc(CN(O)C(C)=O)cc1` is “inactive”.
With `CCCCOc1ccc(C(C)C(=O)OC)cc1` (stereo not drawn), the inhibition result is “inactive”.
Same read-out and setting: the entry for `CCCCOc1ccc(C(C)(C)C(=O)O)cc1` is “inactive”.
With `CCCOc1ccc(CC(=O)NO)cc1`, the pIC50 was 4.78.
For `O=C(NO)c1ccc2ccccc2c1`, the inhibition entry is “inactive”.
The same measure, in the same setting: the entry for `CCCCOc1ccc(C(C)(C)C(=O)NO)cc1` is “inactive”; for `CCCCOc1ccc(CN(O)C(=O)c2ccccc2)cc1` it is “inactive”.
Turning to `CCCCOc1cccc(CC(=O)NO)c1`, the pIC50 is 4.59.

The values are drawn from PubChem BioAssay AID602315 (Southern Research Specialized Biocontainment Screening …, 2012).
